From PMC7357868 (ACS chemical biology, 2019)
pIC50: −log10 of the molar value.

Experiments:
[1] = molecular target: T1, hpol κ (Homo sapiens, UniProt Q9UBT6); experiment: TAMRA strand-displacement fluorescence assay of DNA polymerase activity; assay type: biochemical
T1 sequence (Q9UBT6 19-526): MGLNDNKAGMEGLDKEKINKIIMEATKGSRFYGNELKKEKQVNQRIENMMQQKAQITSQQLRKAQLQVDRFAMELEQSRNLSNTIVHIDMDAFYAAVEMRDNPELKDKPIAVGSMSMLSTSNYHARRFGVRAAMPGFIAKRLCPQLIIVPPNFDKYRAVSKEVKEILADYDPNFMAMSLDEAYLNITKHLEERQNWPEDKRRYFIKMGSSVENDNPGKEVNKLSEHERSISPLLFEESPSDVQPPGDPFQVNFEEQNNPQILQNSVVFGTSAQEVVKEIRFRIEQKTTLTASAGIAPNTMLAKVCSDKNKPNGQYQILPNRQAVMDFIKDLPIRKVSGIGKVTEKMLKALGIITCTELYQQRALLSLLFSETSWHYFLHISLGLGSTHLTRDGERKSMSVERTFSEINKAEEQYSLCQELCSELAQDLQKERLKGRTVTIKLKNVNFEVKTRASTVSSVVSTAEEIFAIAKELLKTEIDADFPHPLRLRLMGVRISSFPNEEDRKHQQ

[2] = molecular target: T1, hpol κ; experiment: Gel-based primer extension assay; assay type: biochemical; settings: 10 μM IAG-10, 1 nM hpol κ
[3] = molecular target: T2, hpol η (Homo sapiens, UniProt Q9Y253); experiment: Gel-based primer extension assay; assay type: biochemical; settings: 10 μM IAG-10, 2 nM hpol η
T2 sequence (Q9Y253 1-437): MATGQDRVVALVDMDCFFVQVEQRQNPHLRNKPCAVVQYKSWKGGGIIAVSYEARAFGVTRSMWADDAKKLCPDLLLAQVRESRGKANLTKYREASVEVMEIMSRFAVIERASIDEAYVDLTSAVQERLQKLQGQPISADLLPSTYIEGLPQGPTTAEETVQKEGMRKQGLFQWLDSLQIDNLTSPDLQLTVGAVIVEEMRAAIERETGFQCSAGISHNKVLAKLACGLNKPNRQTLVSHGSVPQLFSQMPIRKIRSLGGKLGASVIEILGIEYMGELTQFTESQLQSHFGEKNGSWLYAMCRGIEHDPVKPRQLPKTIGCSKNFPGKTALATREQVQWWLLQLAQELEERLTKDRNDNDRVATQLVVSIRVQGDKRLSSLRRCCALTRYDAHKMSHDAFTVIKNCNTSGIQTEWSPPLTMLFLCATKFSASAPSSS

[4] = molecular target: T3, hRev1 (Homo sapiens, UniProt Q9UBZ9); experiment: Gel-based primer extension assay; assay type: biochemical; settings: 10 μM IAG-10, 10 nM hRev1
T3 sequence (Q9UBZ9 330-833): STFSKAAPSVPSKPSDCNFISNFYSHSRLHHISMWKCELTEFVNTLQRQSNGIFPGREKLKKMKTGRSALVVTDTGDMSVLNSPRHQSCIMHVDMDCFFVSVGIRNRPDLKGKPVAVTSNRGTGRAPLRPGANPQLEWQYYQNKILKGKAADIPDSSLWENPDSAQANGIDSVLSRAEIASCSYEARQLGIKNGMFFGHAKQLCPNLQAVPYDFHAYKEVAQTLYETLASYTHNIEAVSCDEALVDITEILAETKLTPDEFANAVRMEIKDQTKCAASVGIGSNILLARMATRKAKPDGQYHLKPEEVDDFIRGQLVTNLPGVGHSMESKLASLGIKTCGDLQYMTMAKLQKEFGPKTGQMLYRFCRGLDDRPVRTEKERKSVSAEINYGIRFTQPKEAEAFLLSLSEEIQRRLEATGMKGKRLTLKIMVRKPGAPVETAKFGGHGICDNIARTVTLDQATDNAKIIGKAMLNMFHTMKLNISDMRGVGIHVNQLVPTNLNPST

[5] = molecular target: DNA pol I from Mycobacterium tuberculosis (Tb pol I) (Mycobacterium tuberculosis, UniProt P9WNU5); experiment: TAMRA strand-displacement selectivity assay, A-family pol; assay type: biochemical; settings: 10 μM IAG-10, 10 nM Tb pol I
DNA pol I from Mycobacterium tuberculosis (Tb pol I), sequence (P9WNU5 whole entry): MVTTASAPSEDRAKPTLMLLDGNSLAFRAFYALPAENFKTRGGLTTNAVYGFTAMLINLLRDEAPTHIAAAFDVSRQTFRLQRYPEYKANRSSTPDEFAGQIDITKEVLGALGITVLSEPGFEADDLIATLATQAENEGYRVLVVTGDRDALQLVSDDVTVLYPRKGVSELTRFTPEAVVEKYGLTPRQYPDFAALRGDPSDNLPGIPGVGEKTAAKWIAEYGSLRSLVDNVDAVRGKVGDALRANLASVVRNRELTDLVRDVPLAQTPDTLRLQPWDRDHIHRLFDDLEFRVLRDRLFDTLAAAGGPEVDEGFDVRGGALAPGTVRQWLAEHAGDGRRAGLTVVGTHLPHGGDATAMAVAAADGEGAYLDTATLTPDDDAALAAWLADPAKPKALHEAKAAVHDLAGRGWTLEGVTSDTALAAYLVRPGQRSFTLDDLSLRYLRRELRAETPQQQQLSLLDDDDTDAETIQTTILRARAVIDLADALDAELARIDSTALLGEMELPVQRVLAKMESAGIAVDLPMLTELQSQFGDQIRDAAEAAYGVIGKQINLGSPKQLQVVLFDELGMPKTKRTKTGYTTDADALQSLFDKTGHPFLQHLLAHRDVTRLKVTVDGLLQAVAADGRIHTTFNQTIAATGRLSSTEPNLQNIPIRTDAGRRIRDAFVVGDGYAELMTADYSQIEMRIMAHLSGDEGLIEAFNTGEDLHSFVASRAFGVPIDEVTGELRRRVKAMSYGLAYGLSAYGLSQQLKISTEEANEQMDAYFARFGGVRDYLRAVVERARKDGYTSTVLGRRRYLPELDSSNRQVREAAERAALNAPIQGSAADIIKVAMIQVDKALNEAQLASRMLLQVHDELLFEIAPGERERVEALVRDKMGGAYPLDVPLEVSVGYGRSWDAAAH

[6] = molecular target: hpol β (Homo sapiens, UniProt P06746); experiment: TAMRA strand-displacement selectivity assay, X-family pol; assay type: biochemical; settings: 10 μM IAG-10, 1 nM hpol β
[7] = molecular target: T1, hpol κ; experiment: HPG chemical footprinting with LC-MS; settings: 10 μM hpol κ, IAG-10 20 and 100 μM, 500 μM HPG
[8] = tested on: hpol κ-proficient HAP-1 cells; experiment: Clonogenic survival assay; assay type: cell-based, human
[9] = tested on: hpol κ-deficient HAP-1 cells; experiment: Clonogenic survival assay; assay type: cell-based, human
[10] = tested on: hpol κ-deficient HAP-1 cells; experiment: Alkaline comet assay; assay type: cell-based, human
Summary of the method: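 100 000 HAP-1 cells per well, test compound 0.5 μM alone or with alkylating agent (100 μM), 1 h; DMSO control. Cells embedded in low-melting agarose (200–300 per well), lysed 1 h, alkaline unwinding (200 mM NaOH, 1 mM EDTA) 20 min RT, electrophoresis 21 V, 30 min, 4 °C, SYBR Gold stain. Read-out is % DNA in tail per cell; ≥20 cells per replicate, three biological replicates, mean ±SD.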

[11] = tested on: hpol κ-proficient HAP-1 cells; experiment: supF mutagenesis assay; assay type: cell-based, human; settings: 1 μM IAG-10, 24 h
Summary of the method: (§1)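 HAP-1 cells at ~80% confluency (IMDM, 10% FBS) lipofected for 24 h with pSP189 supF plasmid (10 μg per 10 cm dish), ±1 μM test compound. Plasmid was unmodified or pretreated with 100 mM MMS (HEPES pH 7.5, RT, 1 h). Recovered plasmid DpnI-digested, electroporated into E. coli MBM7070, plated on ampicillin/IPTG/X-gal. Mutation frequency = white/(blue + white); ≥10 000 colonies per condition; biological triplicate, mean ±SD.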

[12] = tested on: hpol κ-deficient HAP-1 cells; experiment: supF mutagenesis assay; assay type: cell-based, human; settings: 1 μM IAG-10, 24 h
Summary of the method: as §1

[13] = molecular target: T2, hpol η; experiment: Steady-state kinetic analysis of nucleotide insertion; assay type: biochemical; settings: increasing IAG-10 concentration

## Cl.[H]/N=C(\N)NN=Cc1cn(C(=O)c2cccc3ccccc23)c2ccc(Cl)cc12 [IAG-10, (E)-2-((1-(1-naphthoyl)-5-chloro-1H-indol-3-yl)-methylene)hydrazine-1-carboximidamide hydrochloride]
[1]; 10 μM IAG-10, 25 nM hpol κ
  polymerase activity in presence of compound: only hpol κ activity was inhibited
[1]; 40 μM compound, 1 nM hpol κ, 50 nM DNA, relative to DMSO control
  inhibition of enzyme activity in the initial screen: greatest inhibitory action
[1]; IC50, 0.1 nM hpol κ, 0.5 nM DNA, 95% CI in parentheses
  pIC50: 6.14
[1]; IC50, 0.2 nM hpol κ, 1 nM DNA, 95% CI in parentheses
  pIC50: 5.96
[1]; IC50, 0.2 nM hpol κ, 2.5 nM DNA, 95% CI in parentheses
  pIC50: 5.85
[1]; IC50, 0.5 nM hpol κ, 10 nM DNA, 95% CI in parentheses
  pIC50: 5.05
[1]; IC50, 1 nM hpol κ, 25 nM DNA, 95% CI in parentheses
  pIC50: 5.05
[1]; IC50, 1 nM hpol κ, 50 nM DNA, 100 μM dTTP, 1 mM MgCl2, 25 °C, mean n = 3
  pIC50: 5.14
[1]; initial reaction conditions (higher enzyme and DNA)
  specificity for hpol κ over η: ~ 2 fold
[1]; lower concentrations of enzyme and DNA
  specificity for hpol κ over η: ~ 30 fold
[2]
  polymerase activity in presence of compound: only hpol κ was inhibited
[3]
  polymerase activity in presence of compound: only hpol κ was inhibited
[4]
  polymerase activity in presence of compound: only hpol κ was inhibited
[5]
  polymerase activity in presence of compound: only hpol κ activity was inhibited
[6]
  polymerase activity in presence of compound: only hpol κ activity was inhibited
[7]
  change in the fraction of HPG-modified peptides containing Arg48: large increase
  decrease in the fraction of HPG-modified peptides (Arg145, Arg149, Arg505): > 50%
[8]; 0.5 μM IAG-10 alone
  colony formation: does not impair colony formation
[8]; 250 μM TMZ + 0.5 μM IAG-10 cotreatment, 1 h, 10 days culture
  colonies formed relative to untreated cells: ~ 40%
[9]; 0.5 μM IAG-10 alone
  colony formation: does not impair colony formation
[9]; TMZ + 0.5 μM IAG-10
  colony forming ability, cotreatment over TMZ alone: did not show any significant reduction
[10]; 0.5 μM IAG-10 alone, 1 h
  DNA damage (% DNA in tail) over control: did not increase DNA damage over control
[10]; 100 μM TMZ + 0.5 μM IAG-10, compared with TMZ alone
  DNA damage (% DNA in tail): did not increase further
[11]
  mutation frequency, MMS-damaged DNA over undamaged control plasmid: approximately twofold
  mutation frequency, undamaged pSP189 plasmid: did not change the mutation frequency
[12]
  mutation frequency, control or MMS-damaged DNA: did not alter the mutation frequency
[13]
  effect on Michaelis constant: linear increase
  effect on kcat: no measurable change
